MrgX1 PAM = positive allosteric modulators of MrgX1, primary screen, HEK293 cells, Fluo-4 calcium flux | Mas-related G-protein coupled receptor member X1 (Homo sapiens), Q96LB2 | FDSS; active compounds read high | B-score at 10 µM | 0.63% of 310,000 active;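 active = plate-corrected calcium response at least 3 library SD above typical, normal starting fluorescence, not activating the receptor alone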;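 also: compound read alongside a low EC10 to EC30 dose of BAM8-22 agonist; peak minus trough fluorescence over baseline measured at the second addition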
Target sequence (Q96LB2 whole entry, looked up): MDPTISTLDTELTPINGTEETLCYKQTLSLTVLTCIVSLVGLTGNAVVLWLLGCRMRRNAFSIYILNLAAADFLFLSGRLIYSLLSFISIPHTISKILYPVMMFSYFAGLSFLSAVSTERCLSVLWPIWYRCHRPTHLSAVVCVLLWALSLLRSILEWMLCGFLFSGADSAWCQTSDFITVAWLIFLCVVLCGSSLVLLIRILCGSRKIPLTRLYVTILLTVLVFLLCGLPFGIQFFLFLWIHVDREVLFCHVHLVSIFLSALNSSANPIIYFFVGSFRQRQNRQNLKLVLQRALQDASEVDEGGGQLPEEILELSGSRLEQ
MrgX1 ag = agonists of human MrgX1 receptor, primary screen, HEK293 cells, Fluo-4 calcium flux. B-score at 10 µM. Fluo-4 calcium fluorescence, agonist mode; active compounds read high. 0.44% of 310,000 active. Mas-related G-protein coupled receptor member X1 (Homo sapiens), Q96LB2;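 active = calcium response B-score plate-corrected fluorescence ratio at least 3 library SD, with starting fluorescence B-score inside 5 SD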
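Material: HEK293 cells stably expressing human MrgX1 receptor | Quantity: 15,000 cells per well | Times: Cells plated overnight, dye loaded 0.5 h 37 °C, 0.5 h room temperature | Measured by: Kinetic Fluo-4 NW fluorescence of intracellular calcium | Control set: Positive and negative controls per plate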
MrgX1 antag = antagonists of human MrgX1 receptor, primary screen, HEK293 cells, Fluo-4 calcium flux; Mas-related G-protein coupled receptor member X1 (Homo sapiens), Q96LB2; BAM8-22 antagonism; active compounds read low; 1.3% of 310,000 active; B-score at 10 µM;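 active = calcium-response B-score plate-corrected more than 3 library SD below zero, starting fluorescence within 5 deviations, no agonist response on first addition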;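 also: peak minus trough fluorescence over baseline after final BAM8-22 challenge near maximal dose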
RGS4 inh = RGS4 inhibitors, primary screen, cell-based, HEK293 M3R inducible RGS4, calcium flux. 0.45% of 310,000 active. AID 463165, 2010. Fluo-4 calcium flux; active compounds read high; triggered by carbachol at its EC20. Regulator of G-protein signaling 4 (Homo sapiens), P49798. B-score at 10 µM;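 active = B-score, a plate-corrected calcium signal, over three deviations above library mean, with baseline fluorescence within five deviations of library mean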;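 also: RGS4 expression induced by doxycycline in cells with stable M3 receptor; B-score is computed from the integrated fluorescence ratio over baseline after carbachol; higher B-score means a larger calcium signal and so more RGS4 inhibition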
Target sequence (P49798 whole entry, looked up): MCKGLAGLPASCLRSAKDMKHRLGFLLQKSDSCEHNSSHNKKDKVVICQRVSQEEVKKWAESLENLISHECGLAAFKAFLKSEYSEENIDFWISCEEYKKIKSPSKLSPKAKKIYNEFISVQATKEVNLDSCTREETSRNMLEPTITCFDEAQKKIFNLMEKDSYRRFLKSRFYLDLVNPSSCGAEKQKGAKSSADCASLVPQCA
RGS4 pot = RGS4 potentiators or activators, primary screen, cell-based, HEK293 M3R inducible RGS4, calcium flux; carbachol calcium flux Fluo4; active compounds read low; 0.92% of 310,000 active; AID 463111, 2010; B-score at 10 µM;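 active = B-score of the integrated calcium signal more than 4 SD below the library mean, with starting fluorescence not abnormally high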;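 also: negative B-score means reduced calcium response which marks RGS4 activation or potentiation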
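Reagent: ECmax carbachol challenge; Test system: M3R-expressing HEK293 line, RGS4 induced by doxycycline; Schedule: overnight RGS4 induction, 30 min dye load 37 °C, 20 min compound RT; Detection: calcium dye Fluo4 fluorescence; Read-out: Agonist-evoked peak-minus-minimum fluorescence over baseline, integrated ratio, B score.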
MrgX1 allo conf = MrgX1 positive allosteric modulators, duplicate retest, confirmation, HEK293 cells, Fluo-4 calcium flux; shares compounds with MrgX1 PAM; Fluo-4 calcium fluorescence, FDSS; activation (ratio percentage), % at 10 µM; 13% of 1,200 active; AID 602413, 2012;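 active = ratio at least 3 SD above the weak peptide control, stable starting fluorescence, no direct agonism earlier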;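 also: compound followed by low BAM8-22 agonist challenge near EC20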
HEK293 Ca flux = nonspecific calcium signal in parental HEK293, confirmation, counter-screen for MrgX1 antagonist project, parental HEK293 cells, Fluo-4 calcium flux | shares compounds with MrgX1 antag | Fluo-4 calcium fluorescence, FDSS | fluorescence ratio F(max-min)/F0 at 10 µM | 2% of 4,000 active | AID 624111, 2012;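 active = duplicate-averaged calcium fluorescence ratio at least three times the standard deviation of buffer wells, a nonspecific response in parental cells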
HEK293 Ca counter = calcium response in parental HEK293 cells, primary screen, counter-screen for MrgX1 allosteric activator project, cell-based, Fluo-4 calcium flux, duplicate | shares compounds with MrgX1 antag | 0.4% of 4,000 active | fluorescence ratio F(max-min)/F0 at 10 µM | Fluo-4 fluorescence ratio; active compounds read high;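 active = calcium fluorescence ratio, averaged over duplicates, at least 3 SD of the buffer-well ratio, meaning a nonspecific response in receptor-free cells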;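 also: untransfected parental HEK293 lacking MrgX1 used as counterscreen for MrgX1 allosteric activators; fluorescence change taken during the second addition on a kinetic imager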
HEK293 Ca cntr2 = calcium response in parental HEK293 cells, primary screen, counter-screen for MrgX1 agonist project, cell-based, Fluo-4 calcium flux, duplicate, agonist mode | shares compounds with MrgX1 antag | Fluo-4 calcium fluorescence (FDSS); active compounds read high | fluorescence ratio F(max-min)/F0 at 10 µM | 8.7% of 4,000 active;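 active = calcium fluorescence ratio at least three times the spread of buffer wells, meaning a non-specific response in parental cells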
Starred values were filed as active, the others as inactive; i = inactive; nt = no result given. Hits are enriched below; roughly 3.5% of the tested compounds scored in any of these assays.

SMILES	MrgX1 PAM	MrgX1 ag	MrgX1 antag	RGS4 inh	RGS4 pot	MrgX1 allo conf	HEK293 Ca flux	HEK293 Ca counter	HEK293 Ca cntr2
COc1ccc(OCC(=O)Nc2ccccc2-c2ccccc2)cc1	12*	i	i	i	i	i	i	i	i
CCC(C)NC(=O)c1ccccc1NS(=O)(=O)c1ccc(OC)c(OC)c1 (stereo not drawn)	i	i	i	i	i	nt	nt	nt	nt
Fc1ccccc1NC(=S)N(CCN1CCCCC1)Cc1ccco1	11*	i	i	i	i	i	i	i	i
CCN(CC)CCOCCOC(=O)C1(c2ccccc2)CCCC1	i	i	i	i	i	nt	nt	nt	nt
Cc1ccc(CC(=O)Nc2ccccc2-c2ccccc2)cc1C	21*	i	i	i	i	i	i	i	i
CC(C)C(CCNC1CCN(C)CC1)c1ccc(Cl)cc1 (stereo not drawn)	i	i	i	i	i	nt	nt	nt	nt
CCCCCCCCn1c2c(c(=N)c3ccccc31)CCC2	nt	nt	nt	i	i	nt	nt	nt	nt
COC(=O)c1sc(-c2ccc(Cl)cc2)cc1NC(=O)COCC(=O)O	i	i	i	i	i	nt	nt	nt	nt
NS(=O)(=O)c1ccc(NS(=O)(=O)c2ccc3c(c2)OCCO3)cc1	i	i	i	i	i	nt	nt	nt	nt
COc1ccccc1NC(=O)CCC(=O)OCC(=O)c1ccc(C)c([N+](=O)[O-])c1	i	i	i	i	i	nt	nt	nt	nt
CC(NC(=O)COc1ccccc1Cl)c1ccccc1 (stereo not drawn)	7.2*	i	i	i	i	i	i	i	i
O=C(Cn1nc(-c2cccc(Cl)c2)ccc1=O)Nc1ccc(C(=O)NC2CC2)cc1	i	i	i	i	i	nt	nt	nt	nt
Cc1cccc(N=C2NC(=O)/C(=C3/C(=O)N(C)c4ccccc43)S2)c1C	7.3*	i	i	i	i	i	i	i	i
S=c1[nH]nc([C@@H]2C[C@H]2c2ccccc2)n1-c1ccccc1Cl	7.7*	i	i	i	i	i	i	i	i
COc1ccc(N2CCN(Cc3cc(=O)c(OCC(=O)Nc4ccccc4)co3)CC2)cc1	i	i	i	i	i	nt	nt	nt	nt
COc1ccc(CCN2C(=O)c3ccccc3NC2c2cc(Cl)c(O)c(OC)c2)cc1 (stereo not drawn)	i	i	i	i	i	nt	nt	nt	nt
CC(C)[C@@H](COc1ccccc1)N1CCN(Cc2ccccc2)CCC1=O	14*	i	i	i	i	i	i	i	i
Cc1ccc(S(=O)(=O)N(CCC#N)C2CCCCC2)c2nsnc12	6.8*	i	i	i	i	i	i	i	i
CC(=Nc1cccc(C)c1)c1sc2ccccc2c1O	8.1*	i	i	i	i	i	i	i	57*
COc1ccc(N2CCN(S(=O)(=O)c3cn(C)cn3)CC2)cc1	i	i	i	i	i	nt	nt	nt	nt
Cn1c(=O)c2c(nc(CN3CCc4ccccc4C3)n2Cc2ccccc2F)n(C)c1=O	25*	i	i	i	i	38%*	i	i	i
O=C(c1ccc(COc2ccc3c(c2)CCC3)o1)N1CCN(c2ccccc2)CC1	7.7*	i	i	i	i	i	i	i	i
O=S(=O)(Nc1nc2ccccc2nc1Nc1ccc2c(c1)OCCO2)c1cccs1	i	i	i	i	i	nt	nt	nt	nt
O=C(NNC(=O)C1CCC(C(=O)NNC(=O)c2cccs2)CC1)c1cccs1 (stereo not drawn)	i	i	i	i	i	nt	nt	nt	nt
Cn1c(-c2ccccc2)cc2onc(-c3ccccc3)c2c1=O	12*	i	i	nt	nt	21%*	i	i	i
SMILES	MrgX1 PAM	MrgX1 ag	MrgX1 antag	RGS4 inh	RGS4 pot	MrgX1 allo conf	HEK293 Ca flux	HEK293 Ca counter	HEK293 Ca cntr2
CSc1ccc(/C=C/C(=O)c2ccc(NC(C)=O)cc2)cc1	i	i	i	i	i	nt	nt	nt	nt
Cn1cccc1/C=C(/C#N)C(N)=S	i	i	i	i	i	nt	nt	nt	nt
C[C@H]1CN=C(N(C)C)N1CCc1ccc(F)cc1	i	i	i	nt	nt	nt	nt	nt	nt
O=C(NC1CCCCC1)c1ccccc1C(F)(F)F	8.6*	i	i	i	i	i	i	i	i
COc1ccc(NC(=O)CN2C(=O)NC(c3ccccc3)(c3ccccc3)C2=O)cc1OC	i	i	i	i	i	nt	nt	nt	nt
O=C(COc1ccccc1Br)NC1CCCC1	7.3*	i	i	i	i	i	i	i	i
Cc1ccc(NC(=S)NNC(=O)CSc2nc3ccccc3c(=O)n2-c2ccc(C)cc2)cc1	21*	i	i	i	i	i	i	i	i
CCn1c(=O)c(C(=O)Nn2c(C)nc3ccccc3c2=O)c(O)c2ccccc21	i	i	i	i	i	nt	nt	nt	nt
O=C(CSc1ccccc1)Nc1ccccc1N1CCOCC1	8.5*	i	i	i	i	i	i	i	i
Cc1nnc2ccc(-c3ccc(NS(=O)(=O)c4ccc(F)cc4F)cc3)nn12	9.7*	i	i	i	i	i	i	i	i
CCC1=NN2C(=N)/C(=C/c3ccc(OS(=O)(=O)c4ccccc4)c(OC)c3)C(=O)N=C2S1	i	i	i	i	i	nt	nt	nt	nt
O=C(Nc1ccccc1)Nc1n[nH]c2nnc(-c3ccccc3)c(-c3ccccc3)c12	i	i	i	i	i	nt	nt	nt	nt

Assay outcomes from PubChem.
